From article PMC7245055 (Chemical biology & drug design, 2019)
≈ marks a conversion by molar mass, not a printed value. Entries after “also recorded” stand apart in the source; their conditions may differ.

Legend:
INS-1 β-cells [1] = details: cited from earlier work
[2] = Thermodynamic turbidimetric aqueous solubility assay; format: physicochemical; details: for aqueous solubility (in words): turbidity at 620 nm in H2O; for solubility: pure water with 1% DMSO, 37 °C, water, kinetic from dmso stock
Summary of the method: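 DMSO solutions of test compound were serially diluted from 40 mM to 0.1 mM. Each was diluted 2 μL into ~198 μL pure water and shaken on a rotary shaker at 37 °C for 1–2 h to reach equilibrium solubility. Turbidity was measured as absorbance at 620 nm. Triplicate wells, reported as means ± SD.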

INS-1 β cells [3] = assay: INS-1 cell viability against thapsigargin; format: cell-based, rat; details: TG 18 nM, 72 h, CellTiter-Glo
Summary of the method: (§1)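 INS-1 cells were plated in RPMI 1640 with 10% FBS at 5 × 10^3 cells/well and held 24 h at 37 °C. Test compound was pin-transferred, then stressor was added in medium: TG 18 nM or BFA 0.2 μg/mL. After 72 h the medium was removed and CellTiter-Glo (intracellular ATP) added; luminescence was read after 10 min. DMSO without stressor was normalized as 1. Data are means of 3 replicate wells, with 3 independent experiments.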

INS-1 β cells [4] = assay: INS-1 cell viability against brefeldin A; format: cell-based, rat; details: BFA 0.2 μg/mL, 72 h, CellTiter-Glo
Summary of the method: as §1

INS-1 β-cells [5] = assay: INS-1 β-cell viability against tunicamycin; format: cell-based, rat; details: INS-1 cells, Tm
Summary of the method: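 Rat INS-1 cells in RPMI 1640 with 10% FBS were seeded at 5 × 10^3 cells/well and held 24 h at 37 °C. Test compound was added as ten 2-fold serial titration points, then tunicamycin at 0.15 μg/mL final, for 72 h co-treatment. Viability was read as CellTiter-Glo luminescence (ATP) after 10 min. Maximum activity is % rescue, with Tm alone set as 0% and DMSO without Tm as 100%. EC50 was derived by curve fitting. Run in triplicate.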

Cc1ccc(C)c(NC(=O)c2nnn(-c3cccc(Cl)c3C)c2C)c1 [Compound 1, 1-(3-chloro-2-methylphenyl)-N-(2,5-dimethylphenyl)-5-methyl-1H-1,2,3-triazole-4-carboxamide, reference compound]
concentration at which β cell protective activity is exhibited (INS-1 β-cells [1]; narrow range of doses): 5~10 μM
maximal activity (INS-1 β-cells [1]; protection of β cells against ER stress): 97%
aqueous solubility (in words) [2]: poor aqueous solubility; also recorded: limited aqueous solubility; also recorded: aqueous insolubility

Cc1ccc(C)c(CNC(=O)CNC(=O)c2cccc(Cl)c2C)c1 [Compound 5a, 3-Chloro-N-(2-((2,5-dimethylbenzyl)amino)-2-oxoethyl)-2-methylbenzamide]
solubility [2]: ~75 µM (≈ 25.9 µg/mL)

Cc1c(Cl)cccc1C(=O)NCC(=O)NCCc1ccc(O)cc1 [Compound 5f, 3-Chloro-N-(2-((4-hydroxyphenethyl)amino)-2-oxoethyl)-2-methylbenzamide]
solubility [2]: ~200 µM (≈ 69.4 µg/mL)

Cc1c(Cl)cccc1C(=O)NCC(=O)NCc1ccc(C(F)(F)F)cc1 [Compound 5g, 3-Chloro-2-methyl-N-(2-oxo-2-((4-(trifluoromethyl)benzyl)amino)ethyl)benzamide]
aqueous solubility (in words) [2]: improved water solubility compare to 1

COc1cc(CNC(=O)CNC(=O)c2cccc(Cl)c2C)ccc1O [Compound 5h, 3-Chloro-N-(2-((4-hydroxy-3-methoxybenzyl)amino)-2-oxoethyl)-2-methylbenzamide]
aqueous solubility (in words) [2]: improved water solubility compare to 1

O=C(CNC(=O)c1cccc(O)c1)NCc1ccc(C(F)(F)F)cc1 [Compound 5m, 3-Hydroxy-N-(2-oxo-2-((4-(trifluoromethyl)benzyl)amino)ethyl)benzamide]
reduction in viability of INS-1 cells treated with TG (INS-1 β cells [3]): significantly reversed
reduction in viability of INS-1 cells treated with BFA (INS-1 β cells [4]): significantly reversed

COc1cc(CNC(=O)CNC(=O)c2cccc(O)c2)ccc1O [Compound 5n, 3-Hydroxy-N-(2-((4-hydroxy-3-methoxybenzyl)amino)-2-oxoethyl)benzamide]
β-cell protective activity (in words) (INS-1 β-cells [5]): significantly compromised activity

COc1cc(C(=O)NCC(=O)NCc2ccc(C(F)(F)F)cc2)ccc1O [Compound 5o, 4-hydroxy-3-methoxy-N-(2-oxo-2-((4-(trifluoromethyl)benzyl)amino)ethyl)benzamide]
β-cell protective activity (in words) (INS-1 β-cells [5]): significantly compromised activity

Cc1c(Cl)cccc1C(=O)NC(C)C(=O)NCc1ccc(C(F)(F)F)cc1 (stereo not shown) [Compound 5p, 3-Chloro-2-methyl-N-(1-oxo-1-((4-(trifluoromethyl)benzyl)amino)propan-2-yl)benzamide]
β-cell protective activity (in words) (INS-1 β-cells [5]): significantly less or not active

Cc1c(Cl)cccc1C(=O)NC(Cc1ccc(O)cc1)C(=O)NCc1ccc(C(F)(F)F)cc1 (stereo not shown) [Compound 5q, 3-Chloro-N-(3-(4-hydroxyphenyl)-1-oxo-1-((4-(trifluoromethyl)benzyl)amino)propan-2-yl)-2-methylbenzamide]
β-cell protective activity (in words) (INS-1 β-cells [5]): significantly less or not active
